S1P3 antag: antagonists of human S1P3 receptor; Q99500; CHO S1P3 NFAT-BLA reporter, FRET fluorescence, antagonist mode; inhibition, % at 4.98 µM; 0.27% of 170,000 active;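 active means inhibition above the plate cutoff, the mean inhibition of test wells on that plate plus 3 SD, cut at about 28% in these data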;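 further: cells challenged with S1P at its EC80 of 0.8 µM; blue over green emission ratio from cleaved BLA substrate after 4 h stimulation; 0% = S1P-stimulated wells and 100% = unstimulated DMSO-only wells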
Mdm2 ligase inh: blocks human Mdm2 ubiquitin ligase activity; 0.11% of 210,000 active; cell-based MDM2 ubiquitination luciferase reporter, 2 h; 0 = plate control, 100 = twice control, blank-subtracted; signal enhancement, % at 5 µM; Q00987;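 active means signal enhancement of 30% or more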;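 further: luminescence tracks abundance of the self-degrading MDM2-luciferase fusion protein; higher signal means inhibition of MDM2 E3 ligase activity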
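Timing – 2 h compound exposure at 37 °C · Assay system – mammalian cells stably expressing self-ubiquitinating, self-degrading MDM2 E3–luciferase fusion · Amount – 2000 cells seeded into each well · Measure – % luminescence enhancement versus blank-corrected plate control mean · Measured by – SteadyLite luminescence, 15 min reagent step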
S1P4 antag: antagonists of human S1P4 receptor | O95977 | S1P4-expressing cells, antagonist mode, reporter read-out | inhibition, % at 4.98 µM | 0.26% of 220,000 active | AID 1510; in the data active means inhibition above about 29%;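 further: 0% = wells stimulated with agonist and 100% = vehicle wells without agonist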
Target sequence (O95977 whole entry, looked up): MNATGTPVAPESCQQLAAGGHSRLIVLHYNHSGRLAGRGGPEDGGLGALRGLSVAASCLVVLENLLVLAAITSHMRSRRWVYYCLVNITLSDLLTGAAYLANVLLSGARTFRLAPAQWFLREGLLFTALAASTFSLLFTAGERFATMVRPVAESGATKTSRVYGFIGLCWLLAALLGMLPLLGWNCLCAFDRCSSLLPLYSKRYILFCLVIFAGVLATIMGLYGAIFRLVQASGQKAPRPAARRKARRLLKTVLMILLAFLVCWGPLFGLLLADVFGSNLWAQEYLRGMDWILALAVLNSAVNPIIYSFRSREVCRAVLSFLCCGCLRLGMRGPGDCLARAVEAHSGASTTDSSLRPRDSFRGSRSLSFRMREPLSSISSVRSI
S1P4 ag: human S1P4 receptor agonism; O95977; S1P4-expressing cell line, agonist reporter assay; activation, % at 4.98 µM; 0.35% of 220,000 active; AID 1509; in the data active means activation above about 11%;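 further: 0% = DMSO vehicle and 100% = reference agonist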
L major viab: inhibitors of Leishmania major promastigote growth | 9% of 200,000 active | inhibition, % at 10 µM | Leishmania major promastigotes, resazurin fluorescence viability; in the data active means inhibition above about 50%;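 further: promastigotes grown with compound for 44 hours at 28 °C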
An asterisk follows results filed as active; · = not tested or not shown. The full list was thinned out, with hits kept by preference.

SMILES	S1P3 antag	Mdm2 ligase inh	S1P4 antag	S1P4 ag	L major viab
Cc1ccc(C)c(NC(=O)c2ccccc2O)c1	-7	-8	-3	2	16
Cc1ccc(C(=O)/C=C/c2ccc(F)cc2)o1	5	-10	-5	0	98*
COc1ccc(C(O)(CCc2ccccc2)CCN2CCCCC2)cc1 (configuration not stated)	7	-2	-2	1	16
COc1ccc(C(=O)C/C(=C\C(=O)c2ccc(C)cc2)c2ccccc2)cc1	·	-11	5	0	52*
CCOc1ccc(NC(=S)NNC(=O)CC(C)O)cc1 (configuration not stated)	-9	-3	-18	1	-1
Cc1ccc2cc(CCNC(=O)c3ccc(C)c([N+](=O)[O-])c3)c(=O)[nH]c2c1	0	5	-12	2	-1
Cc1cc(C)cc(NC(=O)c2c(C)nc3ccccn23)c1	10	-4	0	0	-4
COc1ccc(/C=C/C(=O)Nc2cccc(S(=O)(=O)N3CCCC3)c2)cc1OC	8	-13	-16	1	55*
CCC1=C/C(=C/c2sc3ccccc3[n+]2CC)CC(C)(C)C1	-7	-11	19	1	99*
C=C(C)COc1ccc2c(CC)cc(=O)oc2c1C	-5	-8	-14	-1	62*
CCc1cccc(OCCCCN(CC)CC)c1	·	-11	-6	2	98*
COC(=O)C1=C(O)CSC1=Nc1ccc(C)cc1	1	3	-15	0	58*
Cc1cccc(-c2noc(-c3cc4ccccc4oc3=O)n2)c1	·	-28	-8	-1	-5
CC(C)c1[nH]nc2c1C(c1cccs1)C(C#N)=C(N)O2 (configuration not stated)	·	1	16	-1	59*
Cc1ccc(NCCC(=O)c2cccc([N+](=O)[O-])c2)cc1	·	-11	5	1	100*
O=C(O)CCCCCN1C(=O)C(O)=C(C(=O)/C=C/c2ccccc2)C1c1ccccc1[N+](=O)[O-] (configuration not stated)	-12	27	-2	1	-8
Cc1ccc(S(=O)(=O)Nc2c(C)n(C)n(-c3ccccc3)c2=O)cc1	-1	-15	5	0	-9
Cc1cc(N2CCN(C)CC2)nc2ccc(NC(=O)c3cccnc3Cl)cc12	·	-12	10	-4	99*
S=C(NCCN1CCOCC1)Nc1ccc(Cl)cc1Cl	-5	-7	7	-3	96*
COc1ccc(NC(=S)NCCCN2CCCC2)cc1Cl	-21	-6	-22	7	22
CCOC(=O)c1ccccc1-c1csc(N)n1	-13	-2	3	0	0
O=C(CSc1nnc(-c2ccncc2)n1Cc1ccccc1)NC1CCCc2ccccc21 (configuration not stated)	6	-13	-8	-2	83*
CCCn1c(C)cc(/C=C(\C#N)C(=O)OCC(=O)Nc2cccc(OC)c2)c1C	-18	-12	-12	1	61*
CCOC(=O)c1nnn(-c2nonc2N)c1CSc1nnc(N)s1	-10	24	1	-1	-4
Cc1ccc(C)c(-c2cc(C(=O)NCc3cccs3)c3ccccc3n2)c1	·	-11	15	3	7
SMILES	S1P3 antag	Mdm2 ligase inh	S1P4 antag	S1P4 ag	L major viab
O=C(O)c1nn(-c2ccccc2-c2n[nH]c(=O)[nH]c2=O)c(=O)[nH]c1=O	-13	·	1	0	·
COc1ccc(-c2cc(C(F)F)n3ncc(C(=O)Nc4cnn(Cc5ccccc5)c4)c3n2)cc1	-24	2	-4	9	11
CN(CCc1cnn(C)c1)Cc1cn[nH]c1-c1ccc(-c2ccccc2)cc1	-10	-6	-14	0	90*
COc1cc(/C=C/C(=O)c2ccc(C)cc2)ccc1OCC#N	-3	-6	5	0	98*
O=S(=O)(Oc1ccc(Cl)cc1)c1cccc2cccnc12	-2	-9	9	1	·
COCCNC(=O)/C(C#N)=C/C(C)=C/c1ccccc1	0	7	-15	2	74*
Clc1ncccc1-c1nc2ccccc2n1Cc1ccccc1	·	-23	-6	2	94*
CCOC(=O)c1sc(NC(=O)C(C)Sc2nc(N)cc(=O)[nH]2)nc1C (configuration not stated)	2	0	-20	1	-6
CC(C)OCCCNS(=O)(=O)c1ccc2ccccc2c1	·	-19	-13	3	21
COc1ccc(NC(=O)CCN2CCN(S(=O)(=O)c3ccc(Cl)cc3)CC2)cc1	·	-4	-2	-1	93*
CCOC(=O)C1(CCOc2ccccc2)CCN(Cc2cccc(-n3cccn3)c2)CC1	-7	-2	4	-1	93*
CC(C)CCN1CCN(Cc2cccn2-c2ccc(Cl)cn2)CC1CCO (configuration not stated)	-5	-9	0	-1	73*
OCCC1CN(Cc2ccncc2)CCN1C1CCCC1 (configuration not stated)	6	7	-9	-1	-2
COc1cc(-c2nnc3sc(C4CCCCC4)nn23)cc(OC)c1OC	20	-12	-20	2	49
CCOC(=O)C1=C(C)N=c2s/c(=C3/C(=O)Nc4ccccc43)c(=O)n2C1c1ccc(C)cc1 (configuration not stated)	·	-8	-6	2	54*
COc1cccc(/C=N/N2CCN(c3ccncc3S(=O)(=O)N3CCCCC3)CC2)c1	-23	-22	12	1	99*
Cn1c(=O)n(C)c2cc(NC(=O)CCl)ccc21	·	-27	-2	-1	27
O=C(c1ccc(Cl)cc1)c1c[nH]c(C(=O)C(Cl)(Cl)Cl)c1	·	-5	-26	0	86*
Nc1cccc(NP(=O)(c2ccccc2)c2ccccc2)c1	-2	-3	9	1	·
CC[n+]1c(/C=C/N(C)c2ccccc2)oc2ccc(F)cc21	-15	-30	-11	0	84*
Cc1ccc2c(c1)cc(CN(Cc1ccc3c(c1)OCO3)S(=O)(=O)c1ccccc1)c1nnnn12	5	-16	1	-1	99*
O=[N+]([O-])c1cc(S(=O)(=O)N2CCCCC2)ccc1NCCCN1CCOCC1	-5	-7	-14	0	75*
CC1=CC(C)(C)N2C(=O)C3(C(C#N)=C(N)Oc4cc(O)ccc43)c3cccc1c32 (configuration not stated)	3	10	7	0	56*
CCCS(=O)(=O)Nc1cc(C(F)(F)F)ccc1OCCOC	11	-15	1	-2	-4
CCCCc1ccc(-n2nnnc2SCC(=O)Nc2cc(OC)c([N+](=O)[O-])cc2C)cc1	7	5	-12	0	-3
O=C(NCCCCCCNC(=O)c1cncc(O)c1)c1cncc(O)c1	-4	·	0	0	·
Cc1cc(OCCCCCNCCO)cc(C)c1Cl	-9	-14	2	0	98*
CC1(C)CC(O)(CNCc2ccc3c(c2)OCO3)CCO1 (configuration not stated)	·	3	14	1	75*
Cc1cc(NC(=O)CSc2nnc(-c3ccc(S(=O)(=O)N4CCCC4)cc3)n2C)no1	2	-8	-8	1	-1

High-throughput results as filed in PubChem.
